Results from ChEMBL document CHEMBL5236549, “Discovery of 2-Sulfinyl-Diazabicyclooctane Derivatives, Potential Oral β-Lactamase Inhibitors for Infections Caused by Serine β-Lactamase-Producing Enterobacterales” (J Med Chem, 2021).
pIC50: −log10 of the molar value.

Legend:
[1] = AUC in mouse at 10 mg/kg,iv by LC/MS/MS analysis; format: ADME, organism-based; set-up: dose 10 mg/kg, route iv; conditions: in vivo
Outline: (§1)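 Plasma of the parent acid measured by LC/MS/MS (methanol precipitation, positive ESI, external standard); oral values follow prodrug dosing (rat fed, dog and monkey fasted). AUC from 0 h to last time point by linear trapezoid; F from oral AUC versus iv AUC of the parent. N = 2 (rat, dog), N = 3 (monkey, mouse).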

[2] = Total clearance in monkey at 5 mg/kg,iv by LC/MS/MS analysis; format: ADME, organism-based, Macaca mulatta; conditions: rhesus monkey, in vivo
Outline: (§2)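 Intravenous dosing (mouse 10, rat 1, dog 5, monkey 5 mg/kg); plasma quantified by LC/MS/MS after methanol precipitation with external standard; AUC by linear trapezoidal approximation; CLtot = dose/AUC.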

[3] = Half life in dog at 5 mg/kg,iv by LC/MS/MS analysis; format: ADME, organism-based, Canis lupus familiaris; conditions: in vivo
Outline: (§3)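 After iv dosing, T1/2 taken as ln 2/kel, with kel from the slope of the log concentration–time profile. Plasma levels measured by LC/MS/MS with an external standard.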

[4] = Half life in monkey at 5 mg/kg,iv by LC/MS/MS analysis; format: ADME, organism-based, Macaca mulatta; conditions: rhesus monkey, in vivo; outline: as §3
[5] = Inhibition of bacterial beta-lactamase KPC-2 using nitrocefin as substrate incubated for 20 mins; set-up: species or system Bacteria
Outline: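 Nitrocefin hydrolysis read by absorbance. Enzyme titrated to give about 0.2 absorbance change over the no-enzyme control. Enzyme added to nitrocefin (final 50 μg/mL) plus inhibitor, no preincubation, read after 20 min at 35 °C. IC50 is 50% reduction of hydrolysis. N = 1.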

Klebsiella pneumoniae [6] = assay: Antibacterial activity against Klebsiella pneumoniae SR09635 assessed as reduction in bacterial growth by measuring minimum […] concentration incubated for 16 to 20 hrs by CLSI based two-fold serial dilution method; conditions: time 16-20 hrs
Enterobacter cloacae [7] = assay: Antibacterial activity against Enterobacter cloacae SR36276 assessed as inhibition of bacterial growth incubated for 16 to 20 hrs by CLSI based two-fold serial dilution method
Enterobacter cloacae [8] = assay: Antibacterial activity against Enterobacter cloacae SR200030 assessed as reduction in bacterial growth by measuring minimum […] concentration incubated for 16 to 24 hrs by CLSI based two-fold serial dilution method; format: functional; conditions: time 16-24 hrs
Outline: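 Inhibitor twofold serially diluted in cation-adjusted Mueller Hinton broth containing ceftibuten 1 μg/mL. About 5 × 10⁴ cfu/well, 35 °C for 16−20 h. […] N = 1.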

Enterobacter cloacae [9] = assay: Antibacterial activity against Enterobacter cloacae SR100108 assessed as reduction in bacterial growth by measuring minimum […] concentration incubated for 16 to 20 hrs by CLSI based two-fold serial dilution method; conditions: time 16-20 hrs
Klebsiella pneumoniae [10] = assay: Antibacterial activity against Klebsiella pneumoniae SR201325 assessed as inhibition of bacterial growth incubated for 16 to 20 hrs by CLSI based two-fold serial dilution method
Klebsiella pneumoniae [11] = assay: Antibacterial activity against Klebsiella pneumoniae SR200263 assessed as reduction in bacterial growth by measuring minimum […] concentration incubated for 16 to 20 hrs by CLSI based two-fold serial dilution method; conditions: time 16-20 hrs
Klebsiella pneumoniae [12] = assay: Antibacterial activity against Klebsiella pneumoniae SR200487 assessed as reduction in bacterial growth by measuring minimum […] concentration incubated for 16 to 20 hrs by CLSI based two-fold serial dilution method; conditions: time 16-20 hrs
[13] = Stability in rat serum assessed as compound remaining at 5 micromol/L incubated for 30 mins by LC-MS/MS analysis; format: ADME, cell-free; conditions: dose 5 µmol/L, read-out: Stability
Outline: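 Pooled rat serum incubated with 5 μmol/L compound for 30 min at 37 °C, in duplicate; aliquot mixed with methanol, centrifuged, supernatant analysed by LC/MS/MS for % remaining.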

[14] = Total clearance in rat by LC-MS/MS analysis; format: ADME; conditions: in vivo
Klebsiella pneumoniae [15] = assay: Antibacterial activity against Klebsiella pneumoniae SR100758 assessed as inhibition of bacterial growth incubated for 16 to 24 hrs by CLSI based two-fold serial dilution method; format: functional; conditions: time 16-24 hrs
Outline: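 CLSI broth microdilution in cation-adjusted Mueller Hinton broth, twofold serial dilutions, about 5 × 10⁴ cfu/well from OD625, 35 °C for 16−20 h. MIC is the lowest concentration with no visible growth.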

[16] = Total clearance in dog at 5 mg/kg,iv by LC/MS/MS analysis; format: ADME, organism-based, Canis lupus familiaris; conditions: in vivo; outline: as §2
[17] = AUC in rat at 1 mg/kg,iv by LC/MS/MS analysis; format: ADME, organism-based; set-up: dose 1 mg/kg, route iv; conditions: in vivo; outline: as §1

SMILES: C[S@@+]([O-])[C@@H]1CC[C@@H]2CN1C(=O)N2O[C@H](F)C(=O)[O-].[Na+]
- AUC [1]: 4920 ng·h/mL
- clearance [2]: 6.15 mL/min/kg
- half-life [3]: 54 min
- half-life [4]: 30 min
- pIC50 [5]: 7.85
- MPC (Klebsiella pneumoniae [6]): 2 µg/mL
- MIC (Enterobacter cloacae [7]): > 32 µg/mL
- MPC (Enterobacter cloacae [8]): 4 µg/mL
- MPC (Enterobacter cloacae [9]): 1 µg/mL
- MIC (Klebsiella pneumoniae [10]): > 32 µg/mL
- MPC (Klebsiella pneumoniae [11]): 0.125 µg/mL
- MPC (Klebsiella pneumoniae [12]): 0.5 µg/mL
- remaining at 0.5 h, 5 µM [13]: 85%
- clearance [14]: 27 mL/min/kg
- MIC (Klebsiella pneumoniae [15]): > 32 µg/mL
- clearance [16]: 4.3 mL/min/kg
- AUC [17]: 620 ng·h/mL
